Experimental data collected from several papers.
Each line is one published result; the experiments were not run side by side.

| Compound | species | medium | route | dose | setting | clearance |
| --- | --- | --- | --- | --- | --- | --- |
| COc1cc(OC)c2nccc(N3CCc4c(cc(Cn5ccnc5)cc4-c4cn(C)nc4C(F)(F)F)C3=O)c2c1 | male CD-1 mouse | plasma | intravenous | 3 mg/kg | – | 63 mL/min/kg |
| Nc1ncc(-c2ccncc2)nc1Nc1ccc2[nH]ccc2c1 | male C57BL/6 mouse | plasma | intravenous | 5 mg/kg | – | 112 mL/min/kg |
| CC(C)(C)c1ccc(O)c(CN(Cc2cc(C(C)(C)C)ccc2O)C2CCC(NC(N)=O)CC2)c1 (stereo not shown) | male C57BL/6 mouse | plasma | intraperitoneal | 10 mg/kg | single dose | 17 mL/min/kg |
| CC[C@H](C)[C@@H]1NC(=O)[C@@](C)(NC(=O)[C@H](CCCNC(=N)N)NC(=O)[C@H](CC(C)C)NC(=O)[C@@H](NC(=O)[C@H](CCC(N)=O)NC(=O)[C@H](CC(C)C)NC(C)=O)[C@@H](C)O)CCCC=CCCC[C@@](C)(C(=O)N[C@@H](CC(C)C)C(=O)N[C@@H](Cc2ccc3ccccc3c2)C(N)=O)NC(=O)[C@H](CCCNC(=N)N)NC(=O)[C@H](CCC(N)=O)NC1=O | male BALB/c mouse | plasma | intravenous | 15 mg/kg | – | 0.96 mL/min/kg |
| CCO[C@H]1CCN(Cc2c(OC)cc(C)c3[nH]ccc23)[C@H](c2ccc(C(=O)O)cc2)C1 | C57BL/6 mouse | plasma | intravenous | 1 mg/kg | – | 16 mL/min/kg |
| CNCCN(C)c1cc(C#N)cc(CCc2cc(C)cc(N)n2)c1 | male BALB/c mouse | plasma | intravenous | 2 mg/kg | – | 184 mL/min/kg |
| CCc1cc(OC)c2nccc(N3CCc4c(cc(Cn5ccnc5)cc4-c4cn(C)nc4C(F)(F)F)C3=O)c2c1 | male CD-1 mouse | plasma | intravenous | 3 mg/kg | – | 16 mL/min/kg |
| Cc1c(Br)cc(NC(=O)CS(=O)(=O)O)cc1Br | CD-1 mouse | blood | intravenous | 2 mg/kg | – | 21.8 mL/min/kg |
| COc1cc(C(=O)N2CCC(N3CCN(C)CC3)CC2)ccc1Nc1ncc2c(n1)N(C)c1ccccc1C(=O)N2C | mouse | plasma | intravenous | 1 mg/kg | – | 5.6 mL/min/kg |
| CN(C)C/C=C/C(=O)Nc1ccc(O[C@@H]2CCC[C@@H](Nc3ncc(Cl)c(-c4c[nH]c5ccccc45)n3)C2)cc1 | male Swiss mouse | plasma | intravenous | 3 mg/kg | – | 24.9 mL/min/kg |
| COc1nc(-c2cc(C)c(N[C@@H](C)c3c(F)cc(F)cc3F)nn2)ccc1-n1cnc(C)c1 | male CD-1 mouse | plasma | intravenous | 1 mg/kg | single dose | 6.33 mL/min/kg |
| CC(C)c1cnn2c(NCc3ccccc3)cc(NC[C@H]3CCNC[C@@H]3O)nc12 | male CD-1 mouse | plasma | intravenous | 10 mg/kg | – | 78 mL/min/kg |
| Cc1noc(C)c1-c1ccc2nc(N3CCN(CCN(C)C)CC3)nc(N3CCOC[C@@H]3c3ccccc3)c2c1 | CD-1 mouse | plasma | intravenous | 2 mg/kg | – | 62.3 mL/min/kg |
| O=C(CS(=O)(=O)O)Nc1ccc(N2CCOCC2)c(Br)c1 | CD-1 mouse | blood | intravenous | 2 mg/kg | – | 62 mL/min/kg |
| COc1ccc2nccc(N3CCc4c(cc(Cn5ccnc5)cc4-c4cn(C)nc4C(F)(F)F)C3=O)c2c1 | male CD-1 mouse | plasma | intravenous | 3 mg/kg | – | 27 mL/min/kg |
| CC(C)N1Cc2cc(C(F)(F)F)ncc2C2=CN=C(NCc3c(F)ccc4c3CCO4)N3C=NC(C1=O)C23 (stereo not shown) | male CD-1 mouse | plasma | intravenous | 2 mg/kg | – | 1.71 mL/min/kg |
| Cc1noc(C)c1-c1ccc2nc(-c3cnn(CC(C)(C)O)c3)nc(N3CCNC[C@@H]3c3ccccc3)c2c1 | CD-1 mouse | plasma | intravenous | 2 mg/kg | – | 272 mL/min/kg |
| CCNc1nc2c(c(N3CC(=O)Nc4cc(OC)ccc43)n1)CCC2 | female C57BL/6 mouse | plasma | intravenous | 4 mg/kg | single dose | 108 mL/min/kg |
| COc1ccc2cc(CCC[18F])ccc2c1 | male BALB/c mouse | plasma | intravenous | – | – | 0.25 mL/min |
